19 molecules from ChEMBL document CHEMBL1138153, “N-substituted 4beta-methyl-5-(3-hydroxyphenyl)-7alpha-amidomorphans are potent, selective kappa opioid receptor antagonists” (J Med Chem, 2006) can be followed below.

For test [1], the target named is Mu-type opioid receptor (Homo sapiens) (UniProt P35372). The test can be described thus: Inhibition of DAMGO stimulated [35S]GTP-gamma-S binding to cloned human mu opioid receptor expressed in CHO cells. The format is functional, cell-based. The method in brief: (§1)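 Antagonism measured as a rightward shift of the agonist concentration–response curve for [35S]GTPγS binding in CHO cells expressing the cloned human receptor. Curves were run with and without one fixed concentration of test compound. Ke = [L]/(DR − 1), where [L] is the test compound concentration and DR is the ratio of agonist EC50 with versus without test compound.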
Sequence of Mu-type opioid receptor (Homo sapiens) (P35372 whole entry): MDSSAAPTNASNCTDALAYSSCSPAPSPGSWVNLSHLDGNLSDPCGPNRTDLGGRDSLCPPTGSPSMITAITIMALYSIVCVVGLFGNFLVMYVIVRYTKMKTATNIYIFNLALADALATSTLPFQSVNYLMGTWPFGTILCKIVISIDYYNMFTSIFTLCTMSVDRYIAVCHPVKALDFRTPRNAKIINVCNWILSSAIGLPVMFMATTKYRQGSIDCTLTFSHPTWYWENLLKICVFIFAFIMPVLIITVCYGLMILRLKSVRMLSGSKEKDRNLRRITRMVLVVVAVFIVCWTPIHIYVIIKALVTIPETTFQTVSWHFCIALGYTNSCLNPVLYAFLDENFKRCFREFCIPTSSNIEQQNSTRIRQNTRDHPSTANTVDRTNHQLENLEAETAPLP
For orientation: GTPγS is a poorly hydrolysed GTP analogue; its binding reports G protein activation.

Test [2] deals with Delta-type opioid receptor (Homo sapiens) (UniProt P41143). Kind of test: Inhibition of DPDPE stimulated [35S]GTP-gamma-S binding to cloned human delta opioid receptor expressed in CHO cells. The class given is functional, cell-based. In short, it runs like this:
as §1

Test [3] has as its target Kappa-type opioid receptor (Homo sapiens) (UniProt P41145). The test can be described thus: Inhibition of U69,593 stimulated [35S]GTP-gamma-S binding to cloned human kappa opioid receptor expressed in CHO cells. The format is functional, cell-based. In short, it runs like this: as §1
Test [4] deals with Opioid receptors; mu & kappa (Homo sapiens) (UniProt P41145+P35372). The test can be described thus: Selectivity for human kappa opioid receptor over human mu opioid receptor. The class given is protein assay.
Sequence of Opioid receptors; mu & kappa (Homo sapiens) (P35372 whole entry, looked up): as the sequence (P35372 whole entry) above
Sequence of Opioid receptors; mu & kappa (Homo sapiens) (P41145 whole entry, looked up): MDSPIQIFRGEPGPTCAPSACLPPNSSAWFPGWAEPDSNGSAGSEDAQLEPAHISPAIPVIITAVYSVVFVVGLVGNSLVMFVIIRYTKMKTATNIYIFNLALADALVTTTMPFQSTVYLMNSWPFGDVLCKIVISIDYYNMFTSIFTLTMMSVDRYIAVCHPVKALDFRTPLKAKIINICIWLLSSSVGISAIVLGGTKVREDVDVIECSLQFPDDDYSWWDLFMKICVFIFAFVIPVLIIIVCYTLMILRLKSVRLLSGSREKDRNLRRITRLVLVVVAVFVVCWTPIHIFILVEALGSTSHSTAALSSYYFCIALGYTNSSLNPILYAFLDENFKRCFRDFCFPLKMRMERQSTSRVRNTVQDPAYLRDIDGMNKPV
In test [5] the target is Opioid receptors; delta & kappa (Homo sapiens) (UniProt P41145+P41143). The test can be described thus: Selectivity for human kappa opioid receptor over human delta opioid receptor. The class given is protein assay.
Sequence of Opioid receptors; delta & kappa (Homo sapiens) (P41143 whole entry, looked up): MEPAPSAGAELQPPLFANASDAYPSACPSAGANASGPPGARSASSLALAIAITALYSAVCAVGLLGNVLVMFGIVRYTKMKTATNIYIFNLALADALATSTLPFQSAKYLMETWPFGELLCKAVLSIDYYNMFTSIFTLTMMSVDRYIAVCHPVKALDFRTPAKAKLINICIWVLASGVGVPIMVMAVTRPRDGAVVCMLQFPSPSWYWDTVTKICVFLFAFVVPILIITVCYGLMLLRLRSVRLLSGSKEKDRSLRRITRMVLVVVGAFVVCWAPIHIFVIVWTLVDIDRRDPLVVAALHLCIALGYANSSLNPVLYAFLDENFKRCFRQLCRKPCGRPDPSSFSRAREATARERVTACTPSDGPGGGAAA
Sequence of Opioid receptors; delta & kappa (Homo sapiens) (P41145 whole entry, looked up): as the sequence (P41145 whole entry, looked up) above

Molecules are shown by their SMILES.

Sequence of Delta-type opioid receptor (Homo sapiens) (P41143 whole entry): as the sequence (P41143 whole entry, looked up) above
Sequence of Kappa-type opioid receptor (Homo sapiens) (P41145 whole entry): as the sequence (P41145 whole entry, looked up) above

`COc1cc2c(cc1OC)CN(CCC(=O)N[C@H]1CC3CC(c4cccc(O)c4)(C1)C(C)CN3CCCc1ccccc1)CC2` (single isomer, unassigned; (-)): the Ke was 218 nM in test [1], 40 nM in test [2] and 0.54 nM in test [3]. Besides, the results for the Ratio Ke in test [4] and in test [5] were 404 and 74, respectively.
With `CC1CN(CCCc2ccccc2)C2C[C@H](NC(=O)CCN3CCc4c(O)cccc4C3)CC1(c1cccc(O)c1)C2` (stereo partly specified), the Ke in test [1] amounted to 4.6 nM; in test [2], 25 nM; in test [3], 0.07 nM. Moreover, the Ratio Ke was 66 in test [4] and 357 in test [5].
For the molecule `CC1CN(CCCc2ccccc2)C2C[C@H](NC(=O)CCN3CCc4cc(O)ccc4C3)CC1(c1cccc(O)c1)C2` (stereo partly specified), the Ke in test [1] came out at 26 nM; in test [2] it was 32 nM; in test [3], 0.3 nM. Moreover, the Ratio Ke in test [4] amounted to 87; in test [5], 107.
Taken in the same sequence, the figures for `CC1CCN(CCC(=O)N[C@H]2CC3CC(c4cccc(O)c4)(C2)C(C)CN3CCCc2ccccc2)CC1` (stereo partly specified) were 176 nM, 313 nM, 0.47 nM, 374 and 666.
The molecule `CC(C)[C@@H](CN1CC[C@@](C)(c2cccc(O)c2)[C@@H](C)C1)NC(=O)[C@H]1Cc2ccc(O)cc2CN1` came in with a Ke in test [3] of 0.02 nM.
With `COc1ccc2c(c1)CN(CCC(=O)N[C@H]1CC3CC(c4cccc(O)c4)(C1)C(C)CN3CCCc1ccccc1)CC2` (stereo partly specified), the Ke is 28 nM in test [1], 35 nM in test [2] and 0.28 nM in test [3]. Moreover, the Ratio Ke in test [4] is 100; in test [5], 125.
Consider `CC1CN(CCCc2ccccc2)C2C[C@H](NC(=O)CCN3CCOCC3)CC1(c1cccc(O)c1)C2` (stereo partly specified), for which the Ke turned out to be 259 nM in test [1], 77 nM in test [2] and 2.2 nM in test [3]. The Ratio Ke in test [4] stood at 118; in test [5] it was 35.
Regarding `CC1CN(CCCc2ccccc2)C2C[C@H](NC(=O)CCN3CCc4ccccc4C3)CC1(c1cccc(O)c1)C2` (stereo partly specified), the figures for the Ke in test [1], in test [2] and in test [3] were 48 nM, 13 nM and 0.09 nM, respectively. Moreover, the Ratio Ke in test [4] was found to be 533; in test [5], 144.
Taken in the same sequence, the figures for `COc1ccc2c(c1)CCN(CCC(=O)N[C@H]1CC3CC(c4cccc(O)c4)(C1)C(C)CN3CCCc1ccccc1)C2` (stereo partly specified) were 261 nM, 42 nM, 0.12 nM, 2180 and 350.
For the molecule `CC1CN(CCCc2ccco2)C2C[C@H](NC(=O)CCN3CCc4ccccc4C3)CC1(c1cccc(O)c1)C2` (stereo partly specified), the Ke turned out to be 35 nM in test [1], 52 nM in test [2] and 0.32 nM in test [3]. For the same molecule, the Ratio Ke came to 109 in test [4] and 163 in test [5].
Turning to `CC1CN(CCCc2ccccc2)C2C[C@H](NC(=O)CCN3CCN(C)CC3)CC1(c1cccc(O)c1)C2` (stereo partly specified), the Ke in test [1] worked out at 82 nM; in test [2], 186 nM; in test [3], 0.87 nM. Moreover, the Ratio Ke was 94 in test [4] and 214 in test [5].
For the molecule `CC1CN(CCCc2ccsc2)C2C[C@H](NC(=O)CCN3CCc4ccccc4C3)CC1(c1cccc(O)c1)C2` (stereo partly specified), the Ke is 52 nM in test [1], 29 nM in test [2] and 1.1 nM in test [3]. The Ratio Ke was 47 in test [4] and 26 in test [5].
For the molecule `Cc1ccccc1CCCN1CC(C)C2(c3cccc(O)c3)CC1C[C@H](NC(=O)CCN1CCc3ccccc3C1)C2` (stereo partly specified), the Ke in test [1] turned out to be 41 nM; in test [2], 20 nM; in test [3], 0.2 nM. Besides, the Ratio Ke was 205 in test [4] and 100 in test [5].
As to `CC1CN(CCCc2ccccc2)C2C[C@H](NC(=O)CCN3CCCCC3)CC1(c1cccc(O)c1)C2` (stereo partly specified), the Ke in test [1] was 42 nM; in test [2] it was 33 nM; in test [3] it was 0.24 nM. Moreover, the Ratio Ke worked out at 175 in test [4] and 138 in test [5].
Taken in the same sequence, the figures for `Cc1ccccc1CCN1CC(C)C2(c3cccc(O)c3)CC1C[C@H](NC(=O)CCN1CCc3ccccc3C1)C2` (stereo partly specified) were 28 nM, 25 nM, 0.04 nM, 700 and 625.
For the molecule `CC1CN(CCCc2ccccc2)C2C[C@H](NC(=O)CCN3CCc4ccc(O)cc4C3)CC1(c1cccc(O)c1)C2` (stereo partly specified), the Ke is 52 nM in test [1], 62 nM in test [2] and 0.09 nM in test [3]. For the same molecule, the Ratio Ke in test [4] was 578; in test [5], 689.
For the molecule `CCCCCCN1CC(C)C2(c3cccc(O)c3)CC1C[C@H](NC(=O)CCN1CCc3ccccc3C1)C2` (stereo partly specified), the Ke came out at 103 nM in test [1], 145 nM in test [2] and 0.2 nM in test [3]. The Ratio Ke in test [4] stood at 515; in test [5], 725.
On to `Cc1ccccc1CN1CC(C)C2(c3cccc(O)c3)CC1C[C@H](NC(=O)CCN1CCc3ccccc3C1)C2` (stereo partly specified), for which the Ke in test [1] is more than 500 nM; in test [2], more than 500 nM; in test [3], 6.1 nM. Besides, the Ratio Ke in test [4] and in test [5] was more than 82 each time.
As to `CC1CN(CCCc2cccs2)C2C[C@H](NC(=O)CCN3CCc4ccccc4C3)CC1(c1cccc(O)c1)C2` (stereo partly specified), the Ke in test [1] was 25 nM; in test [2] it was 19 nM; in test [3], 1.8 nM. Besides, the Ratio Ke in test [4] worked out at 14; in test [5], 11.
